DAT uptake mod = human DAT dopamine uptake with cocaine, either direction | Q01959 | LLC-PK1 hDAT cells, [14C]-dopamine uptake with cocaine IC80; actives deviate in either direction | B-score at 10 µM | actives 1.3% (n = 110,000) | AID 449768;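 active = Z score or B-score, a plate-position-corrected score, falls beyond the plate's 99.7% confidence bounds, in either direction; inactive = both scores lie inside the 99.7% bounds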;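 also: scored against the spread of the other compound wells on the same plate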
Rev-RRE block = inhibitors of HIV-1 Rev-RRE RNA interaction; P05866; Rev peptide-RRE RNA binding, FRET; actives 0.79% (n = 97,000); inhibition, % at 8 µM;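 active = inhibition above the screen-wide mean plus 3 SD, cut at about 35% in these data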;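 also: 0% = median DMSO wells and 100% = median Neomycin B control wells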
Target sequence (P05866 whole entry, looked up): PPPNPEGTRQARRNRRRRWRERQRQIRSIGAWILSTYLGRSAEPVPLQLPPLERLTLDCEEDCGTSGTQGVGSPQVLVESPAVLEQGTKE
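assay system = Cy5-tagged RRE RNA duplex with fluorescein-tagged Rev peptide | incubation = 5 + 15 min at 25 °C | also added = labelled Rev peptide | measure = % inhibition of FRET ratio versus controls | benchmarks = DMSO wells as 0% and neomycin B wells as 100% inhibition | measured by = FRET fluorescence readout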
Cav32 inh = blocks human Cav3.2 T-type calcium channel; O95180; Cav3.2-expressing cells, Fluo-4 calcium fluorescence FDSS; hits give low values; B-score at 10 µM; actives 4% (n = 100,000); AID 449739;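 active = single-dose well whose peak fluorescence ratio is a statistical outlier from its plate by either plate-standardised score or position-corrected B-score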
Measles CPE = protection of cells from measles virus | protection (pct of control), % at 4 µM | Measles virus-infected cells, CPE protection, absorbance | AID 841 | actives 1.5% (n = 140,000); in the data active = protection mostly above about 24%, no sharp cut-off; inactive = mostly below about 26%
Phagocytosis inh = macrophage phagocytosis inhibition. J774A.1 macrophage IgG-bead phagocytosis, imaging. inhibition, % at 5 µM. actives 0.07% (n = 110,000). AID 1029;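 active = inhibition above the mean of the plate negative controls plus 5 SD, cut at about 13% in these data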;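 also: phagocytic index as fraction of beads internalized from green versus red external bead signal; plate controls were DMSO negative control for no effect and cytochalasin-D positive control for full effect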
PTK2B oligo ant = antagonists of human Pyk2 oligomerization. Q14289. AID 1347419. z-score (the deposit names both 25 µM and 10 µM). actives 0.83% (n = 99,000). Q293 cells, Pyk2 FERM NanoBiT luminescence; hits give low values;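 active = Z-score of -3 or lower, scaled per plate to the spread of control and sample wells; inactive = z-score above -3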;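 also: negative z-score means lost luminescence so less FERM oligomerization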
* hit, by the source's call; . = no result given. Hits are enriched below; roughly 5.9% of the tested compounds scored in any of these assays.

SMILES	DAT uptake mod	Rev-RRE block	Cav32 inh	Measles CPE	Phagocytosis inh	PTK2B oligo ant
COC(=O)Cn1nc(-c2ccccc2)c2ccccc21	-0.33	10	-0.33	29	.	0.86
CCCc1sc(N)nc1-c1ccc(C)cc1	0.46	.	-1	16	0	-0.36
COCc1cc(C)nc(OCC(=O)N/N=C\c2cc(C)n(-c3cccc(C(F)(F)F)c3)c2C)c1C#N	1.9	0	-4.8*	9	-1	0.47
CCn1c(SCC(=O)N2CCN(c3ccccc3F)CC2)nnc1-c1ccoc1C	2.7*	0	0.75	14	-2	0.38
CC(NC(=O)/C(=C/c1cccc([N+](=O)[O-])c1)NC(=O)c1ccco1)C(=O)O (configuration not stated)	.	.	.	17	-2	1.3
O=C1C2CSCN2C(=O)CN1CCCN1CCN(C(c2ccccc2)c2ccccc2)CC1 (configuration not stated)	.	.	.	3	1	.
CC1=C(C(=O)Nc2ccccc2)C(c2ccco2)C(C#N)=C(SCc2ccccc2)N1 (configuration not stated)	0.049	17	-4.2	18	-1	.
Cc1occc1-c1nnc(SCC(=O)Nc2ccccc2)n1C(C)c1ccccc1 (configuration not stated)	1.7	.	-4.3*	24	0	-0.96
COc1ccc([N+](=O)[O-])cc1C1NN=C(c2ccccc2O)S1 (configuration not stated)	0.046	9	-3.7*	10	.	0.88
COc1ccccc1C(=O)NCC1CCN(c2ccc(S(=O)(=O)N3CCOCC3)cc2)CC1	0.33	10	0.098	15	0	-0.05
CC(C)C(=O)N1CCN(c2nc(-c3ccccc3)c3c(c2C#N)CCCC3)CC1	-0.31	7	-5.3*	4	0	-1.6
Cc1cc(N2C(=O)C3CC=CCC3C2=O)cc(C)c1Br (configuration not stated)	-0.3	6	-0.67	4	.	-1.3
Cc1ccc(NC(=O)CC2S/C(=N/N=C/c3c[nH]c4ccccc34)NC2=O)cc1 (configuration not stated)	.	.	.	13	-3	.
COc1cccc(OC)c1-c1nn2c(-c3ccccc3Cl)nnc2s1	0.073	6	-3.2	5	0	-3*
CC(C)NC(=O)CCCOc1ccc(Cl)cc1Cl	0.74	-5	-0.45	11	1	2.5
COc1cc2c(cc1NC(=O)C(C)N1CCN(S(=O)(=O)c3ccc(C)c(C)c3)CC1)oc1ccccc12 (configuration not stated)	-0.099	10	-2.8	8	0	0.38
CCN(C(=O)COC(=O)c1ccc(OCc2c(C)noc2C)cc1)c1ccccc1	1.1	6	-0.92	4	1	1.2
CCOC(=O)N1CCN(C(=O)COc2cccc3c2CCN(Cc2ccccc2F)C3=O)CC1	.	.	.	10	-8	.
CCCOc1cccc(NC(=O)c2c(-c3ccccc3)noc2C)c1	0.44	20	-4.9*	22	1	-0.57
COc1ccc(-c2cc(C(=O)N3CCN(c4ccccn4)CC3)c3ccccc3n2)cc1	0.85	9	0.17	9	-2	-1.3
O=C1ON=C(c2ccccc2)/C1=C/c1ccc(-c2ccccc2[N+](=O)[O-])o1	.	.	.	6	-4	.
C/C(=N\NC(=O)C1CC1(C)c1ccccc1)c1ccco1 (configuration not stated)	.	.	.	71*	-3	.
Fc1ccc(NC(=S)Nc2ccc(F)c(Cl)c2)cc1Cl	-2.4	-5	-4.1*	16	0	-1.6
O=C(Cn1cnc2c(nnn2Cc2ccc(Cl)cc2)c1=O)N1CCN(c2ccccc2)CC1	1.2	.	-4.4*	.	.	.
COc1ccccc1-c1c(C(F)(F)F)oc2cc(OC(=O)c3cccc([N+](=O)[O-])c3C)ccc2c1=O	0.28	-3	-1.7	6	.	-0.9
SMILES	DAT uptake mod	Rev-RRE block	Cav32 inh	Measles CPE	Phagocytosis inh	PTK2B oligo ant
NC(=O)NCc1ccc(Cl)cc1	0.14	3	1.1	23	.	0.85
Cc1oc(-c2ccccc2F)nc1CN1CCC(C(=O)NCCC2=CCCCC2)CC1	-0.1	0	-5.7*	24*	4	0.1
Cc1nc(-c2c(C(F)(F)F)noc2-c2ccc(O)cc2O)cs1	-0.28	2	-1	4	5	-2.7
COc1ccc(-c2ccncc2)cc1OC	-0.72	.	0.26	.	.	.
Cc1ccc(C(=O)NC(=S)Nc2ccc(S(=O)(=O)N3CCN(C)CC3)cc2)cc1	.	-10	.	63*	.	0.5
CC(C)C(C)NC(=O)CSc1nc2scc(-c3ccco3)c2c(=O)n1-c1ccccc1 (configuration not stated)	0.46	1	-5.4*	1	1	0.52
CCOc1ccc(N(CC(=O)Nc2cccc(F)c2)S(=O)(=O)c2c(C)noc2C)cc1	-0.22	16	-0.46	7	1	.

Source: PubChem
